Reference: ChEMBL document CHEMBL1154246, “Spirobisnaphthalene analogues from the endophytic fungus Preussia sp” (J Nat Prod, 2009)
Values after ≈ are worked out from the molar mass of the structure shown. Active and inactive are the calls of the source.

Experiments:
[1] = test system: Staphylococcus aureus; test: Antibacterial activity against Staphylococcus aureus CMCC B26003 at 5 ug/disk after 24 hrs by paper disk method; format: functional
Summary of the method: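 S. aureus grown in MHB broth, final 10^6 cfu/mL. Compound loaded onto 6 mm paper disks at 5 µg/disk and placed on MH agar, 37 °C for 24 h. Inhibition zone diameter measured in mm, n = 3.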

[2] = test system: Staphylococcus aureus; test: Antibacterial activity against Staphylococcus aureus CMCC B26003 after 24 hrs by agar dilution method; format: functional
Summary of the method: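 S. aureus prepared from broth culture in MHB, final inoculum 10^6 cfu/mL. Agar dilution following NCCLS 2002 criteria, with 11 concentrations from 800 down to 0.78 µM (twofold steps).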

[3] = test system: Candida albicans; test: Antifungal activity against Candida albicans ATCC 10231 at 50 ug/disk after 48 hrs by paper disk method; format: functional, organism-based
Summary of the method: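 C. albicans grown in SDB broth, final 10^5 cfu/mL. Compound applied to 6 mm paper disks at 50 µg/disk on SD agar and incubated at 25 °C for 48 h. Zone of inhibition measured in mm.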

[4] = test system: A2780; test: Cytotoxicity against human A2780 cells by MTT assay; format: functional, cell-based
Summary of the method: (§1)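 MTT viability read-out in human cancer lines: A2780 ovarian, BEL-7404 liver, A-549, BGC-823 and HCT-8. IC50 derived from the concentration–response data.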

[5] = Cytotoxicity against human Bel7404 cells by MTT assay; format: functional, cell-based, BEL-7404; summary of the method: as §1
[6] = test system: HCT-8; test: Cytotoxicity against human HCT8 cells by MTT assay; format: functional, cell-based; summary of the method: as §1
[7] = test system: BGC-823; test: Cytotoxicity against human BGC823 cells by MTT assay; format: functional, cell-based; summary of the method: as §1
[8] = test system: A549; test: Cytotoxicity against human A549 cells by MTT assay; format: functional, cell-based; summary of the method: as §1
[9] = test system: Candida albicans; test: Antifungal activity against Candida albicans ATCC 10231 at 25 ug/disk after 48 hrs by paper disk method; format: functional; settings: ATCC 10231, 48 h, read-out: IZ
Summary of the method: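 C. albicans ATCC 10231 grown in SDB broth culture, adjusted to a final 10^5 cfu/mL, and spread on SD agar. Sample loaded onto 6 mm paper disks placed on the agar surface. Plates incubated at 25 °C for 48 h. Read-out is the diameter of the inhibition zone in mm.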

[10] = test system: Staphylococcus aureus; test: Antibacterial activity against Staphylococcus aureus CMCC B26003 at 10 ug/disk after 24 hrs by paper disk method; format: functional; settings: CMCC B26003, 24 h, read-out: IZ
Summary of the method: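 Paper-disk diffusion against S. aureus at 10 µg/disk on MH agar, inoculum 10^6 cfu/mL from MHB broth, 6 mm disks, 37 °C for 24 h. Inhibition zone diameter recorded in mm, n = 3.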

[11] = Homo sapiens, BEL-7404, read-out: IC50
[12] = Homo sapiens, HCT-8, read-out: IC50
[13] = Homo sapiens, BGC-823, read-out: IC50

For `O=C1C=CC(=O)C12C=CC1(Oc3cccc4cccc(c34)O1)C2O` (centres undefined) [SPIROPREUSSIONE A], which zone of inhibition at 5 µg/disc ([1]; CMCC B26003, 24 h, read-out: IZ) is on record?
Its zone of inhibition at 5 µg/disc is 16.4 mm.

What about the MIC ([2]; CMCC B26003, 24 h) of the same compound?
The MIC was 25 µM (≈ 8.01 µg/mL).

What about the Activity [3] of the same compound?
Its Activity is “inactive”.

What about the IC50 ([4]; Homo sapiens, A2780, read-out: IC50) of the same compound?
The IC50 was 2400 nM.

What about the IC50 [5, 11] of the same compound?
The IC50 was 3000 nM.

What about the IC50 [6, 12] of the same compound?
Its IC50 is greater than 10000 nM.

What about the IC50 [7, 13] of the same compound?
Its IC50 is greater than 10000 nM.

What about the IC50 ([8]; Homo sapiens, A549, read-out: IC50) of the same compound?
The IC50 was greater than 10000 nM.

Which zone of inhibition at 25 µg/disc [9] does the source give for `OC(Cn1cncn1)(Cn1cncn1)c1ccc(F)cc1F` [FLUCONAZOLE] here?
Its zone of inhibition at 25 µg/disc is 31.3 mm.

Which “inhibition zone (IZ)” value [1] does the source give for `O=C1C=Cc2cc3c(c4ccc(O)c1c24)C1(Oc2cccc4cccc(c24)O1)C1C(=O)C=CC31O` (centres undefined) [SPIROPREUSSIONE B] here?
Its value is “inactive”.

And the MIC [2]?
The MIC was “inactive”.

And the Activity [3]?
The Activity was “inactive”.

What about the IC50 ([4]; a2780) of the same compound?
Its IC50 is “Not Active”.

What about the IC50 ([5]; bel-7404) of the same compound?
The IC50 was “Not Active”.

What about the IC50 ([6]; hct-8) of the same compound?
Its IC50 is “Not Active”.

And the IC50 ([7]; bgc-823)?
The IC50 was “Not Active”.

What about the IC50 ([8]; a549) of the same compound?
The IC50 was “Not Active”.

Which IC50 [5, 11] does the source give for `CC(=O)O[C@H]1C(=O)[C@@]2(C)[C@H]([C@H](OC(=O)c3ccccc3)[C@]3(O)C[C@H](OC(=O)[C@H](O)[C@@H](NC(=O)c4ccccc4)c4ccccc4)C(C)=C1C3(C)C)[C@]1(OC(C)=O)CO[C@@H]1C[C@@H]2O` [PACLITAXEL] here?
The IC50 was 12.3 nM.

And the IC50 [6, 12]?
Its IC50 is 3.6 nM.

And the IC50 [7, 13]?
Its IC50 is 3.3 nM.

Which zone of inhibition at 10 µg/disc [10] does the source give for `CC1(C)S[C@@H]2[C@H](NC(=O)[C@H](N)c3ccccc3)C(=O)N2[C@H]1C(=O)O` [AMPICILLIN SODIUM] here?
Its zone of inhibition at 10 µg/disc is 38.2 mm.

Which “inhibition zone (IZ)” value [1] does the source give for `Oc1ccc2c(c1)C1(Oc3cccc4cccc(c34)O1)[C@@H]1O[C@@H]1[C@@H]2O` [SPIROPREUSSOMERIN A] here?
Its value is “inactive”.

And the MIC [2]?
The MIC was “inactive”.

What about the Activity [3] of the same compound?
Its Activity is “inactive”.

And the IC50 ([4]; a2780)?
Its IC50 is “Not Active”.

What about the IC50 ([5]; bel-7404) of the same compound?
The IC50 was “Not Active”.

And the IC50 ([6]; hct-8)?
The IC50 was “Not Active”.

What about the IC50 ([7]; bgc-823) of the same compound?
Its IC50 is “Not Active”.

What about the IC50 ([8]; a549) of the same compound?
Its IC50 is “Not Active”.
